Data: ChEMBL document CHEMBL1125755, “Synthesis and structure-activity relationships of benzo[b]thienylallylamine antimycotics” (1991)
In brackets after ≈: the same amount, converted by molar mass.

Assays:
Sporothrix schenckii [1] = experiment: Evaluated in vitro for the minimum inhibitory concentration against Sporothrix schenckii.
Candida albicans [2] = experiment: Evaluated in vitro for the minimum inhibitory concentration against Candida albicans 124; type: functional
Summary of the method: (§1)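 Yeast tube dilution in malt extract broth (pH 4.8), with compounds in DMSO serially diluted in the medium. Inoculum was blastospores from about 30-h shaken cultures in yeast nitrogen base at 37 °C. Growth was read after 48 h at 30 °C. MIC was the lowest concentration without macroscopically visible growth.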

Trichophyton benhamiae [3] = experiment: Evaluated in vitro for the minimum inhibitory concentration against Trichophyton mentagrophytes; type: functional, Arthroderma benhamiae
Summary of the method: (§2)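 Dermatophytes were tested in glass tubes of Sabouraud's dextrose broth (pH 6.5) against DMSO-dissolved compounds serially diluted in the medium. Inoculum was taken by spatula from 21-day Kimming agar cultures grown at 30 °C. Incubation was 7 days at 30 °C. MIC was the lowest concentration showing no macroscopic fungal growth.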

Aspergillus fumigatus [4] = experiment: Evaluated in vitro for the minimum inhibitory concentration against Aspergillus fumigatus.
Candida parapsilosis [5] = experiment: Evaluated in vitro for the minimum inhibitory concentration against Candida parapsilosis 39.; type: functional; conditions: Lodderomyces parapsilosis
Summary of the method: as §1

Microsporum canis [6] = experiment: Evaluated in vitro for the minimum inhibitory concentration against Microsporum canis.; type: functional
Summary of the method: as §2

Sporothrix schenckii [7] = experiment: In vitro minimum inhibitory concentration which is the lowest concentration at which no signs of fungal growth were detected against Sporothrix schenckii
Trichophyton benhamiae [8] = experiment: In vitro minimum inhibitory concentration which is the lowest concentration at which no signs of fungal growth were detected against Trichophyton mentagrophytes.; type: functional, Arthroderma benhamiae
Summary of the method: as §2

Candida parapsilosis [9] = experiment: In vitro minimum inhibitory concentration which is the lowest concentration at which no signs of fungal growth were detected against Candida parapsilosis 39.; type: functional; conditions: Lodderomyces parapsilosis
Summary of the method: as §1

Aspergillus fumigatus [10] = experiment: In vitro minimum inhibitory concentration which is the lowest concentration at which no signs of fungal growth were detected against Aspergillus fumigatus.
Microsporum canis [11] = experiment: In vitro minimum inhibitory concentration which is the lowest concentration at which no signs of fungal growth were detected against Microsporum canis.; type: functional
Summary of the method: as §2

Candida albicans [12] = experiment: In vitro minimum inhibitory concentration which is the lowest concentration at which no signs of fungal growth were detected against Candida albicans 124; type: functional
Summary of the method: as §1

Aspergillus fumigatus [13] = experiment: In vitro minimum inhibitory concentration at which no signs of fungal growth were detected against laboratory adapted strains of Aspergillus fumigatus.; type: functional
Summary of the method: (§3)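 Inoculum of filamentous fungi harvested from 21-day-old Kimming agar cultures grown at 30 °C. Broth dilution in glass tubes with Sabouraud's dextrose broth (pH 6.5); compounds dissolved in DMSO and serially diluted in medium. Incubation at 30 °C, read after 72 h. MIC taken as the lowest concentration with no macroscopically visible growth.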

Arthrodermataceae [14] = experiment: In vitro minimum inhibitory concentration at which no signs of fungal growth were detected against laboratory adapted strains of dermatophytes.; type: functional
Summary of the method: (§4)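 Sabouraud's dextrose broth (pH 6.5) in glass tubes; compounds dissolved in DMSO and serially diluted with medium. Incubated at 30 °C and read after 7 days. MIC is the lowest concentration with no macroscopically visible fungal growth.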

Candida albicans [15] = experiment: In vitro minimum inhibitory concentration at which no signs of fungal growth were detected against clinical isolated strains of Candida albicans.; type: functional
Summary of the method: as §1

Arthrodermataceae [16] = experiment: In vitro minimum inhibitory concentration at which no signs of fungal growth were detected against clinical isolated strains of dermatophytes.; type: functional
Summary of the method: as §2

Sporothrix schenckii [17] = experiment: In vitro minimum inhibitory concentration at which no signs of fungal growth were detected against laboratory adapted strains of Sporotrix schenck ii.; type: functional
Summary of the method: as §4

[18] = tested on: Scopulariopsis brevicaulis; experiment: In vitro minimum inhibitory concentration at which no signs of fungal growth were detected against laboratory adapted strains of Scopulariopsis brevicaulis.; type: functional
Summary of the method: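 Inoculum of this mould harvested from 21-day-old Kimming agar cultures grown at 30 °C. Compounds dissolved in DMSO and serially diluted in broth in glass tubes. Incubated at 30 °C and read after 72 h. MIC is the lowest concentration with no macroscopically detectable growth.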

Nakaseomyces glabratus = experiment: In vitro minimum inhibitory concentration at which no signs of fungal growth were detected against laboratory adapted strains of Torulopsis glabrata.; type: functional
Summary of the method: (§5)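 Yeast blastospores taken from shaken cultures about 30 h old, grown at 37 °C in yeast nitrogen base. Tube dilution used malt extract broth (pH 4.8); compounds were dissolved in DMSO and serially diluted in medium. Incubated at 30 °C and read after 48 h. MIC is the lowest concentration with no macroscopic growth.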

Candida parapsilosis [19] = experiment: In vitro minimum inhibitory concentration at which no signs of fungal growth were detected against laboratory adapted strains of Candida parapsilosis.; type: functional; conditions: Lodderomyces parapsilosis
Summary of the method: as §5

Aspergillus niger = experiment: In vitro minimum inhibitory concentration at which no signs of fungal growth were detected against laboratory adapted strains of Aspergillus niger.; type: functional
Summary of the method: as §3

Candida albicans [20] = experiment: In vitro minimum inhibitory concentration at which no signs of fungal growth were detected against laboratory adapted strains of Candida albicans.; type: functional
Summary of the method: as §5

Aspergillus fumigatus [21] = experiment: In vitro minimum inhibitory concentration which is the lowest concentration at which no signs of fungal growth were detected against Aspergillus fumigatus

Row | Compound | MIC (Sporothrix schenckii [1]) [µg/mL] | MIC (Candida albicans [2]) [µg/mL] | MIC (Trichophyton benhamiae [3]) [µg/mL] | MIC (Aspergillus fumigatus [4]) [µg/mL] | MIC (Candida parapsilosis [5]) [µg/mL] | MIC (Microsporum canis [6]) [µg/mL] | also measured
1 | CN(C/C=C/C#CC(C)(C)C)Cc1cccc2c(Br)csc12.Cl |  |  |  |  |  |  | MIC (Sporothrix schenckii [7]): 0.4 µg/mL; MIC (Trichophyton benhamiae [8]): 6 ng/mL; MIC (Candida parapsilosis [9]): 0.2 µg/mL; MIC (Aspergillus fumigatus [10]): 0.8 µg/mL; MIC (Microsporum canis [11]): 6 ng/mL; MIC (Candida albicans [12]): 0.8 µg/mL
2 | CN(C/C=C/C#CC(C)(C)C)Cc1c(Cl)sc2ccccc12 | > 200 | > 200 | 0.1 (≈ 0.301 µM) | > 200 | 6.25 (≈ 18.8 µM) | 0.1 (≈ 0.301 µM) | 
3 | CN(C/C=C/C#CC(C)(C)C)Cc1cccc2c(Cl)csc12.Cl | 0.1 | 0.8 | 0.0015 | 0.2 | 0.1 | 0.003 | MIC (Aspergillus fumigatus [13]): 0.05 µg/mL; MIC (Arthrodermataceae [14]): 3 ng/mL; MIC (Candida albicans [15]): 3.13 µg/mL; MIC (Arthrodermataceae [16]): 0.02 µg/mL; MIC (Sporothrix schenckii [17]): 0.1 µg/mL; MIC [18]: 0.05 µg/mL; MIC (Nakaseomyces glabratus): > 100 µg/mL; MIC (Candida parapsilosis [19]): 0.02 µg/mL; MIC (Aspergillus niger): 0.02 µg/mL; MIC (Candida albicans [20]): 0.4 µg/mL
4 | CN(C/C=C/C#CC(C)(C)C)Cc1cc2ccccc2s1 | > 100 | > 200 | > 100 |  | > 200 | > 100 | 
5 | CN(C/C=C/C#CC(C)(C)C)Cc1cc(Cl)cc2ccsc12.Cl | > 200 | > 200 | 0.05 | 3.13 | 0.2 | 0.1 | 
6 | CN(C/C=C/C#CC(C)(C)C)Cc1ccc2sccc2c1 | > 200 | 200 (≈ 672 µM) | 0.4 (≈ 1.34 µM) | 1.56 (≈ 5.24 µM) | 100 (≈ 336 µM) | 1.56 (≈ 5.24 µM) | 

Second part, led by results:

Row | MIC (Sporothrix schenckii [1]) [µg/mL] | MIC (Candida albicans [2]) [µg/mL] | MIC (Trichophyton benhamiae [3]) [µg/mL] | MIC (Aspergillus fumigatus [4]) [µg/mL] | MIC (Candida parapsilosis [5]) [µg/mL] | MIC (Microsporum canis [6]) [µg/mL] | Compound | also measured
7 | 6.25 | 25 | 0.006 | 0.2 | 0.2 | 0.006 | CN(C/C=C/C#CC(C)(C)C)Cc1cccc2sc(Cl)cc12.Cl | 
8 | 3.13 | 100 | 0.01 | 0.8 | 3.13 | 0.02 | CN(C/C=C/C#CC(C)(C)C)Cc1csc2ccccc12.Cl | 
9 | > 100 | 25 | 0.02 | 0.8 | 1.56 | 0.05 | CN(C/C=C/C#CC(C)(C)C)Cc1csc2c(Cl)cccc12.Cl | 
10 | 0.05 | 0.8 | 0.0008 | 0.1 | 0.1 | 0.0015 | CN(C/C=C/C#CC(C)(C)C)Cc1cccc2c(F)csc12.Cl | 
11 | 3.13 (≈ 9.43 µM) | 12.5 (≈ 37.7 µM) | 0.006 (≈ 0.0181 µM) |  | 0.4 (≈ 1.21 µM) | 0.006 (≈ 0.0181 µM) | CN(C/C=C/C#CC(C)(C)C)Cc1csc2ccc(Cl)cc12 | MIC (Aspergillus fumigatus [21]): 0.4 µg/mL (≈ 1.21 µM)
12 | 25 | 50 | 0.05 | 0.8 | 6.25 | 0.1 | CN(C/C=C/C#CC(C)(C)C)Cc1cccc2scc(Cl)c12.Cl | 
